Laboratory results as given in ChEMBL document CHEMBL3632470, “Antimalarial and Antiproliferative Cassane Diterpenes of Caesalpinia sappan” (J Nat Prod, 2015).

Key:
[1] = test system: Plasmodium falciparum; test: Antimalarial activity against chloroquine-resistant Plasmodium falciparum K1 by microculture radioisotope technique; type: functional, organism-based
Summary of the method: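 Microculture radioisotope technique on P. falciparum K1 (multidrug-resistant strain), parasites kept in continuous culture. Three replications per experiment. IC50 reported as mean ± SD of triplicate experiments.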

[2] = test system: KB; test: Cytotoxicity against human KB cells after 48 hrs by MTT assay; type: functional, cell-based
Summary of the method: (§1)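 Cells grown in DMEM with 10% FBS, seeded at 6 × 10^4 cells/mL per well. Compounds in DMSO added at five concentrations, each in triplicate. Incubated 48 h at 37 °C in 5% CO2, then MTT (4 mg/mL) for another 4 h. Cells lysed in DMSO, absorbance read at 570 nm. At least three independent experiments.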

[3] = test system: HT-29; test: Cytotoxicity against human HT-29 cells after 48 hrs by MTT assay; type: functional, cell-based; conditions: HT-29, 48 h; summary of the method: as §1

Row | Compound | IC50 [1] | IC50 [2] | IC50 [3]
1 | CCO[C@@]12C[C@H]3[C@@H](CC[C@H]4C5(C(=O)OC)CCCC34C(OC)O[C@@H]5OC)[C@@H](C)C1=CC(=O)O2 (stereo not given in full) | 28.4 µM |  | 
2 | CCO[C@@]12C[C@H]3[C@@H](CC[C@H]4C5(C(=O)OC)CCCC34[C@H](O)OC5)[C@@H](C)C1=CC(=O)O2 (stereo not given in full) | 7.4 µM |  | 
3 | CCO[C@@]12C[C@H]3[C@@H](CCC4[C@](C)(C(=O)OC)CCC[C@@]43C(=O)O)[C@@H](C)C1=CC(=O)O2 (stereo not given in full) | 41.2 µM |  | 
4 | COC(=O)[C@]1(C)CCC[C@@]2(CO)C1CC[C@H]1[C@@H](C)C3=CC(=O)O[C@]3(O)C[C@@H]12 (stereo not given in full) | 2.5 µM |  | 
5 | CCO[C@@]12C[C@H]3[C@@H](CCC4C(C(=O)OC)(C(=O)OC)CCC[C@@]43C=O)[C@@H](C)C1=CC(=O)O2 (stereo not given in full) | 38.9 µM |  | 
6 | CCO[C@@]12C[C@H]3[C@@H](CC[C@H]4C5(C(=O)OC)CCCC34C(OC)OC5)[C@@H](C)C1=CC(=O)O2 (stereo not given in full) | 15.7 µM |  | 
7 | CCO[C@@H]1OC(OC)C2(C(=O)OC)CCCC13[C@H]1C[C@@]4(OCC)OC(=O)C=C4[C@H](C)[C@@H]1CC[C@@H]23 (stereo not given in full) | 34.8 µM |  | 
8 | CCOC1OCC2(C(=O)OC)CCCC13[C@H]1C[C@@]4(OC)OC(=O)C=C4[C@H](C)[C@@H]1CC[C@@H]23 (stereo not given in full) | 19.2 µM |  | 
9 | COc1cccc2c1C(=O)c1c(O)c3c(c(O)c1C2=O)C[C@@](O)(C(=O)CO)C[C@@H]3O[C@H]1C[C@H](N)[C@H](O)[C@H](C)O1 [DOXORUBICIN] |  | 1.4 µM | 0.68 µM
10 | CCO[C@H]1OC(OC)C23CCCC1(C(=O)OC)[C@@H]2CC[C@H]1[C@@H](C)C2=CC(=O)O[C@]2(OCC)C[C@@H]13 (stereo not given in full) | 32.1 µM |  | 
11 | COC(=O)C12CCCC3([C@H](O)OC1)[C@H]1C[C@@]4(O)OC(=O)C=C4[C@H](C)[C@@H]1CC[C@@H]23 (stereo not given in full) | 0.78 µM |  | 
12 | COC(=O)C12CCCC3(C(OC)OC1O)[C@H]1C[C@@]4(O)OC(=O)C=C4[C@H](C)[C@@H]1CC[C@@H]23 (stereo not given in full) | 0.52 µM |  | 
13 | CCO[C@@]12C[C@H]3[C@@H](CCC4[C@](C)(C(=O)OC)CCC[C@@]43C=O)[C@@H](C)C1=CC(=O)O2 (stereo not given in full) | 29.7 µM | 7.4 µM | 
